Source: ChEMBL document CHEMBL1157729, “Structure-activity relationship and mechanism of action studies of manzamine analogues for the control of neuroinflammation and cerebral infections” (J Med Chem, 2010)
≈ marks a conversion by molar mass, not a printed value.

Legend:
[1] = Antineuroinflammatory activity in LPS-stimulated rat neonatal microglia assessed as inhibition of PMA-induced superoxide anion production preincubated 15 mins prior to PMA challenge measured after 70 mins; format: functional, cell-based
Plasmodium berghei [2] = test: Antiplasmodial activity against Plasmodium berghei NK65 infected in Swiss Webster mice (Mus musculus) assessed as average parasitaemia at 1.1 mg/kg, perorally administered 1 day after infection for 3 days measured after 21 days post infection; format: functional; details: route oral
Vero = test: Cytotoxicity against african green monkey Vero cells after 48 hrs by neutral red assay; format: cell-based; details: chlorocebus sabaeus
Procedure, shortened: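 Vero cells seeded at 25,000/well and grown 24 h, then exposed to serially diluted samples for 48 h. Viable cells measured by neutral red assay, with doxorubicin as positive control. IC50 taken from dose-response curves.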

Plasmodium berghei [3] = test: Antiplasmodial activity against Plasmodium berghei NK65 infected in Swiss Webster mice (Mus musculus) assessed as average parasitaemia at 200 mg/kg, perorally administered 1 day after infection measured after 28 days post infection; format: functional; details: Plasmodium berghei, NK65, route oral
Procedure, shortened: (§1)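 Male Swiss Webster mice (18-20 g, ≥5/group) inoculated i.p. with 2×10^7 P. berghei NK-65 parasitized RBC, given a single oral dose (100 μl, SSV or dilute HCl vehicle); parasitemia by Giemsa-stained tail blood smears days 5–28; activity as % decrease versus untreated controls on day 5.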

Plasmodium berghei [4] = test: Antiplasmodial activity against Plasmodium berghei NK65 infected in Swiss Webster mice (Mus musculus) assessed as suppression of parasitaemia at 10 mg/kg, intraperitoneally administered 1 day after infection for 3 days measured after 5 days post infection relative to control; format: functional; details: Plasmodium berghei, NK65, ip, route intraperitoneal
Plasmodium berghei [5] = test: Antiplasmodial activity against Plasmodium berghei NK65 infected in Swiss Webster mice (Mus musculus) assessed as average parasitaemia at 100 mg/kg, perorally administered 1 day after infection measured after 14 days post infection; format: functional; details: route oral; procedure, shortened: as §1
Plasmodium berghei [6] = test: Antiplasmodial activity against Plasmodium berghei NK65 infected in Swiss Webster mice (Mus musculus) assessed as inhibition of parasitaemia at 100 mg/kg, perorally administered 1 day after infection measured after 5 days post infection; format: functional; details: route oral; procedure, shortened: as §1
HeLa [7] = test: Cell cycle arrest in human HeLa cells assessed as increase in S phase accumulation at 5 uM after 24 hrs by FACS analysis; format: functional
Plasmodium berghei [8] = test: Antiplasmodial activity against Plasmodium berghei NK65 infected in Swiss Webster mice (Mus musculus) assessed as inhibition of parasitaemia at 3.3 mg/kg, perorally administered 1 day after infection for 3 days measured after 5 days post infection; format: functional; details: route oral
Procedure, shortened: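 Male Swiss Webster mice (18-20 g, ≥5/group) inoculated i.p. with 2×10^7 P. berghei NK-65 parasitized RBC; oral dosing (100 μl, SSV or dilute HCl vehicle) once daily for 3 days from day 1; Giemsa-stained tail blood smears days 5–28; inhibition is % decrease versus untreated controls on day 5.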

Plasmodium berghei [9] = test: Antiplasmodial activity against Plasmodium berghei NK65 infected in Swiss Webster mice (Mus musculus) at 3.3 mg/kg, po; format: functional
Procedure, shortened: (§2)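 Male Swiss Webster mice (18-20 g), at least 5 per group, inoculated i.p. with 2×10^7 P. berghei NK-65-parasitized red cells from a donor mouse. Oral dosing (100 μl, in SSV or 0.01 M HCl dilutions) from day one post-infection on a 3-day schedule (modified Peters test). Giemsa-stained tail-blood smears read from day 5 to day 28. Cure means no parasitemia through day 28.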

Plasmodium berghei [10] = test: Antiplasmodial activity against Plasmodium berghei NK65 infected in Swiss Webster mice (Mus musculus) assessed as average parasitaemia at 5 mg/kg, perorally administered 1 day after infection for 3 days measured after 21 days post infection; format: functional; details: route oral
HeLa [11] = test: Cell cycle arrest in human HeLa cells assessed as decrease in G2/M phase accumulation at 3 uM after 24 hrs by FACS analysis; format: functional; design: scale not given: the % may be the effect or the level left
Plasmodium berghei [12] = test: Antiplasmodial activity against Plasmodium berghei NK65 infected in Swiss Webster mice (Mus musculus) at 10 mg/kg, po; format: functional
Cryptococcus neoformans = test: Antifungal activity against Cryptococcus neoformans ATCC 90113; format: functional, organism-based
Procedure, shortened: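 Broth microdilution per modified CLSI method; samples serially diluted in 20% DMSO/saline, tested in duplicate; inocula set by OD630 of suspensions in incubation broth; growth read at 630 nm before and after incubation; amphotericin B drug control.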

MDCK = test: Apparent permeability across apical to basolateral side of MDCK cells expressing MDR; format: ADME, cell-based, Canis lupus familiaris; details: dog
Procedure, shortened: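 MDR-MDCK cells (passage 12-40) seeded at 75,000 cells/cm2 and grown 8 days on Transwell inserts to a monolayer. Bidirectional transport over 2 h in HBSS pH 7.4 with test substance at 50 μM and caffeine (5 μM) as standard. Donor and receiver samples quantified by LC-MS. Cumulative amount transported plotted against time to derive apparent permeability.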

Plasmodium berghei [13] = test: Antiplasmodial activity against Plasmodium berghei NK65 infected in Swiss Webster mice (Mus musculus) assessed as parasitaemia cure at 1.1 mg/kg, perorally administered 1 day after infection for 3 days measured after 28 days post infection; format: functional; details: route oral; procedure, shortened: as §2
Plasmodium berghei [14] = test: Antiplasmodial activity against Plasmodium berghei NK65 infected in Swiss Webster mice (Mus musculus) assessed as parasitaemia cure at 5 mg/kg, perorally administered 1 day after infection for 3 days measured after 28 days post infection; format: functional; details: route oral
Plasmodium berghei [15] = test: Antiplasmodial activity against Plasmodium berghei NK65 infected in Swiss Webster mice (Mus musculus) assessed as average parasitaemia at 200 mg/kg, perorally administered 1 day after infection measured after 10 days post infection; format: functional; details: Plasmodium berghei, NK65, route oral; procedure, shortened: as §1
Plasmodium berghei [16] = test: Antiplasmodial activity against Plasmodium berghei NK65 infected in Swiss Webster mice (Mus musculus) assessed as average parasitaemia at 5 mg/kg, perorally administered 1 day after infection for 3 days measured after 28 days post infection; format: functional; details: route oral
Plasmodium berghei [17] = test: Antiplasmodial activity against Plasmodium berghei NK65 infected in Swiss Webster mice (Mus musculus) assessed as average parasitaemia at 50 mg/kg, perorally administered 1 day after infection measured after 14 days post infection; format: functional; details: route oral; procedure, shortened: as §1
Plasmodium berghei [18] = test: Antiplasmodial activity against Plasmodium berghei NK65 infected in Swiss Webster mice (Mus musculus) assessed as average parasitaemia at 100 mg/kg, perorally administered 1 day after infection measured after 28 days post infection; format: functional; details: route oral; procedure, shortened: as §1
Plasmodium berghei [19] = test: Antiplasmodial activity against Plasmodium berghei NK65 infected in Swiss Webster mice (Mus musculus) assessed as average parasitaemia at 50 mg/kg, perorally administered 1 day after infection measured after 28 days post infection; format: functional; details: route oral; procedure, shortened: as §1
Plasmodium berghei [20] = test: Antiplasmodial activity against Plasmodium berghei NK65 infected in Swiss Webster mice (Mus musculus) assessed as parasitaemia cure at 10 mg/kg, perorally administered 1 day after infection for 3 days measured after 28 days post infection; format: functional; details: route oral; procedure, shortened: as §2
Plasmodium berghei [21] = test: Antiplasmodial activity against Plasmodium berghei NK65 infected in Swiss Webster mice (Mus musculus) assessed as average parasitaemia at 50 mg/kg, perorally administered 1 day after infection measured after 7 days post infection; format: functional; details: route oral; procedure, shortened: as §1
Plasmodium berghei [22] = test: Antiplasmodial activity against Plasmodium berghei NK65 infected in Swiss Webster mice (Mus musculus) assessed as average parasitaemia at 200 mg/kg, perorally administered 1 day after infection measured after 14 days post infection; format: functional; details: Plasmodium berghei, NK65, route oral
Procedure, shortened: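 Male Swiss Webster mice (18-20 g), at least 5 per group, were inoculated ip with 2×10^7 P. berghei NK-65-parasitized red cells from a donor mouse and given a single oral dose (100 μl). Stock was made in SSV or 0.1 M HCl and diluted in SSV or 0.01 M HCl. Parasitemia was read from Giemsa-stained tail blood smears from day 5 to day 28. Cure meant no parasitemia through day 28.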

`O[C@]12C=C(c3nccc4c3[nH]c3ccccc34)[C@@H]3CCN(CCCC/C=C\CC1)C[C@@]31C[C@@H]3/C=C\CCCCN3[C@H]12` [MANZAMINE A] showed an IC50 [1] of 100 nM, an inhibition in vivo at 1.1 mg/kg (Plasmodium berghei [2]) of 39.6% and an IC50 (Vero) of 0.2 µg/mL (≈ 0.364 µM). The inhibition in vivo at 200 mg/kg (Plasmodium berghei [3]) was 0%, the inhibition in vivo at 10 mg/kg (Plasmodium berghei [4]) was 100% and the inhibition in vivo at 100 mg/kg (Plasmodium berghei [5]) was 0%. The inhibition in vivo at 100 mg/kg (Plasmodium berghei [6]) was 100%, the Activity (HeLa [7]) was 56.3% and the inhibition in vivo at 3.3 mg/kg (Plasmodium berghei [8]) was 88%. For the same molecule, the inhibition in vivo at 3.3 mg/kg (Plasmodium berghei [9]) was greater than 30%, the inhibition in vivo at 5 mg/kg (Plasmodium berghei [10]) was 21.7% and the Activity (HeLa [11]) was 13%. For the same molecule, the inhibition in vivo at 10 mg/kg (Plasmodium berghei [12]) was greater than 30%, the IC50 (Cryptococcus neoformans) was 1 µg/mL (≈ 1.82 µM) and the Papp (MDCK) was 0.87 ×10⁻⁶ cm/s. It also gave an inhibition in vivo at 1.1 mg/kg (Plasmodium berghei [13]) of 0%, an inhibition in vivo at 5 mg/kg (Plasmodium berghei [14]) of 0% and an inhibition in vivo at 200 mg/kg (Plasmodium berghei [15]) of 0%. The inhibition in vivo at 5 mg/kg (Plasmodium berghei [16]) was 39.3%, the inhibition in vivo at 50 mg/kg (Plasmodium berghei [17]) was 1% and the inhibition in vivo at 100 mg/kg (Plasmodium berghei [18]) was 0%. The inhibition in vivo at 50 mg/kg (Plasmodium berghei [19]) was 6.25%, the inhibition in vivo at 10 mg/kg (Plasmodium berghei [20]) was 75% and the inhibition in vivo at 50 mg/kg (Plasmodium berghei [21]) was 0%. It also gave an inhibition in vivo at 200 mg/kg (Plasmodium berghei [22]) of 0%.
